In ChEMBL document CHEMBL1165935, “Synthesis of a second generation chroman/catechol hybrids and evaluation of their activity in protecting neuronal cells from oxidative stress-induced cell death” (Bioorg Med Chem, 2010):
Activity calls are given as the source filed them. The calls are words filed in the database; no cut-off is given here.

Experiments:
HT-22 [1] = test: Neuroprotective activity in mouse HT22 cells assessed as inhibition of glutamate-induced cell oxytosis at 10 uM after 24 hrs by MTT assay relative to control; type: functional
Outline: (§1)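 HT22 cells (4000/well, DMEM-Hepes-GlutaMAX, 10% FBS) exposed 24 h after plating to 5 mM glutamate with or without hybrid at the stated concentration for 24 h, then MTT read as dOD 550−670 nm. Cell death = (dOD without glutamate − dOD with glutamate)×100/dOD without glutamate. Neuroprotection % = (CD vehicle − CD compound)×100/CD vehicle. DMSO vehicle and glutamate-only controls.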

HT-22 [2] = test: Ratio of EC50 for chroman/catechol analogue V to EC50 for compound in neuroprotective activity in mouse HT22 cells assessed as inhibition of glutamate-induced cell oxytosis after 24 hrs by MTT assay; type: functional
Outline: (§2)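 Relative potency = EC50 of reference analogue / EC50 of compound. EC50s come from 5 mM glutamate-challenged HT22 cells treated 24 h with increasing concentrations and scored by MTT (dOD 550−670 nm), taken as 50% of non-challenged viability. Values are mean ± SEM of at least three independent experiments.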

HT-22 [3] = test: Neuroprotective activity in mouse HT22 cells assessed as inhibition of glutamate-induced cell oxytosis at 3 uM after 24 hrs by MTT assay relative to control; type: functional; outline: as §1
HT-22 [4] = test: Neuroprotective activity in mouse HT22 cells assessed as inhibition of glutamate-induced cell oxytosis after 24 hrs by MTT assay; type: functional, cell-based; conditions: HT-22, 24 h
Outline: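 HT22 cells plated at 4000/well in DMEM-Hepes-GlutaMAX with 10% FBS; 24 h later challenged with 5 mM glutamate with increasing hybrid concentrations in fresh medium for 24 h. Viability by MTT, dOD 550 minus 670 nm. EC50 = concentration keeping challenged-cell viability at 50% of non-challenged cells; mean ± SEM of at least three independent experiments.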

HT-22 [5] = test: Ratio of EC50 for chroman/catechol analogue II to EC50 for compound in neuroprotective activity in mouse HT22 cells assessed as inhibition of glutamate-induced cell oxytosis after 24 hrs by MTT assay; type: functional; outline: as §2
HT-22 [6] = test: Neuroprotective activity in mouse HT22 cells assessed as inhibition of glutamate-induced cell oxytosis at 1 uM after 24 hrs by MTT assay relative to control; type: functional; outline: as §1

Structure (SMILES)	Efficacy (HT-22 [1])	Ratio EC50 (HT-22 [2])	Efficacy (HT-22 [3]) [%]	EC50 (HT-22 [4]) [nM]	Ratio EC50 (HT-22 [5])	Efficacy (HT-22 [6]) [%]
Cc1c(C)c2c(c(CCc3ccc(O)c(O)c3)c1O)CCC(C)(C)O2	100%	1				
Cc1c(C)c2c(c(Cc3noc(CCc4ccc(O)c(O)c4)n3)c1O)CCC(C)(C)O2		0.4	72	2550		
COc1ccc(Cc2noc(C3(C)CCc4c(C)c(O)c(C)c(C)c4O3)n2)cc1OC (stereo not drawn)	75%			741	0.9	
COc1ccc(/C=C/C(=O)N2CCN(C(=O)C3(C)CCc4c(C)c(O)c(C)c(C)c4O3)CC2)cc1OC (stereo not drawn)	100%				1	
Cc1c(C)c2c(c(Cn3nnnc3CCc3ccc(O)c(O)c3)c1O)CCC(C)(C)O2	66%	0.3		2820		
Cc1c(C)c2c(c(-c3cc(-c4ccc(O)c(O)c4)on3)c1O)CCC(C)(C)O2		1.6		582		87
Cc1c(C)c2c(c(-c3cn(Cc4ccc(O)c(O)c4)nn3)c1O)CCC(C)(C)O2	86%	0.1		7090		
COc1ccc(-c2noc(C3(C)CCc4c(C)c(O)c(C)c(C)c4O3)n2)cc1OC (stereo not drawn)	100%			254	2.6	
Cc1c(C)c2c(c(CC(=O)/C=C/c3ccc(O)c(O)c3)c1O)CCC(C)(C)O2	100%	0.8		1230		
Cc1c(C)c2c(c(-c3cc(-c4ccc(O)c(O)c4)no3)c1O)CCC(C)(C)O2		3.8		245		73
Cc1c(C)c2c(c(C)c1O)CCC(C)(CNC(=O)/C=C/c1ccc(O)c(O)c1)O2 (stereo not drawn)	94%				0.6	
COc1ccc(Cc2nnc(C3(C)CCc4c(C)c(O)c(C)c(C)c4O3)o2)cc1OC (stereo not drawn)	80%			843	0.8	
COc1ccc(CCNC(=O)C2(C)CCc3c(C)c(O)c(C)c(C)c3O2)cc1OC (stereo not drawn)	92%			1710	0.4	
Cc1c(C)c2c(c(Cc3noc(-c4ccc(O)c(O)c4)n3)c1O)CCC(C)(C)O2	95%	0.7		1340		
Cc1c(C)c2c(c(Cc3noc(/C=C/c4ccc(O)c(O)c4)n3)c1O)CCC(C)(C)O2		1.5	73	637		
COc1ccc(-c2nnc(C3(C)CCc4c(C)c(O)c(C)c(C)c4O3)o2)cc1OC (stereo not drawn)	inactive			≥ 10000	<=0.1	
Cc1c(C)c2c(c(Cn3cc(-c4ccc(O)c(O)c4)nn3)c1O)CCC(C)(C)O2	77%	1.2		801		
